Measured values from ChEMBL document CHEMBL3232944 (Bioorg Med Chem Lett, 2014).

Tests used:
RAW264.7 = test: Cytotoxicity against mouse RAW264.7 cells assessed as cell viability at >10 uM after 24 hrs by MTT assay in presence of LPS; assay type: cell-based; conditions: raw264.7, 24 h
Method in brief: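 RAW 264.7 cells plated at 10⁵ cells/well, exposed to various concentrations of compound in the presence of LPS for 24 h. Viability read by colorimetric MTT assay. At least three independent experiments.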

[1] = target: T1, Prostaglandin G/H synthase 1 (Ovis aries, UniProt P05979); test: Inhibition of ovine COX-1 assessed as decrease in PGH2 production using arachidonic acid as substrate treated with enzyme for 10 mins prior to substrate challenge for 2 mins by enzyme immunoassay
T1 sequence (P05979 whole entry): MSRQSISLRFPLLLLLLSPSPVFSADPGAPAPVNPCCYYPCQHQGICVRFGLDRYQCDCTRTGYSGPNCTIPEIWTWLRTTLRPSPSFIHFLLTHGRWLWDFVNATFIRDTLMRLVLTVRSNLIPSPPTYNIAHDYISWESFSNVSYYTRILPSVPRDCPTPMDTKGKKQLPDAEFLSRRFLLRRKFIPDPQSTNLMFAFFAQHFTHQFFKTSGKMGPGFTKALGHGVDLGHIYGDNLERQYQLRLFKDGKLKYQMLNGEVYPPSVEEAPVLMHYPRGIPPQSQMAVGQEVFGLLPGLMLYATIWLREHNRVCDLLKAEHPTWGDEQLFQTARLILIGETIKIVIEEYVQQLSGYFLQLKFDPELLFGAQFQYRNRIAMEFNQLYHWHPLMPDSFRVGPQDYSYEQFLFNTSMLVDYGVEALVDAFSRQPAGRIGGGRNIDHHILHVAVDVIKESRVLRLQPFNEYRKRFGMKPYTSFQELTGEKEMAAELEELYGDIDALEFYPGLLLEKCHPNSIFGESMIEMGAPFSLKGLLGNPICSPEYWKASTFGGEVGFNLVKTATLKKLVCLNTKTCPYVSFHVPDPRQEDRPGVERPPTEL
Method in brief: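 Ovine COX-1 was mixed with test compound at various concentrations plus heme and held 10 min at 37 °C. Arachidonic acid was then added and the reaction ran another 2 min at 37 °C. PGH₂ was reduced with SnCl₂, and the resulting PGF₂α was quantified by EIA using a broadly specific prostaglandin antibody. Boiled (3 min) enzyme served as background and compound-free samples as control. IC50 taken from at least three experiments.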

Compound	Activity (RAW264.7)	IC50 [1]
Cc1ccc(C2=C(c3ccc(S(N)(=O)=O)cc3)C(=O)NC2=O)cc1	Non-toxic	> 100 µM
COc1ccc(C2=C(c3ccc(S(N)(=O)=O)cc3)C(=O)NC2=O)cc1	Non-toxic	> 100 µM
NS(=O)(=O)c1ccc(C2=C(c3ccc(Cl)cc3)C(=O)NC2=O)cc1	Non-toxic	> 100 µM
CN1C(=O)C(c2ccccc2)=C(c2ccc(S(N)(=O)=O)cc2)C1=O	Non-toxic	> 1 µM
Cc1ccc(C2=C(c3ccc(S(N)(=O)=O)cc3)C(=O)N(C)C2=O)cc1	Non-toxic	> 1 µM
COc1ccc(C2=C(c3ccc(S(N)(=O)=O)cc3)C(=O)N(C)C2=O)cc1	Non-toxic	> 1 µM
CN1C(=O)C(c2ccc(Cl)cc2)=C(c2ccc(S(N)(=O)=O)cc2)C1=O	Non-toxic	> 1 µM
NS(=O)(=O)c1ccc(C2=C(c3ccccc3)C(=O)NC2=O)cc1	Non-toxic	127 µM
